System: MS2 coat protein
Assay: apparent Kd, MS2 coat protein; higher = weaker binding; RNA-MaP array
Outline: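 Designed RNAs were produced on an Illumina sequencing chip by transcription of sequenced DNA templates. Binding to fluorescently labeled MS2 coat protein (1.5 nM to 3 μM) was measured at room temperature with or without input ligand. The apparent Kd is the median of per-cluster binding-curve fits. Designs were excluded when measured on fewer than 10 clusters.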

[1] = designed as: ON switch for flavin mononucleotide, no ligand
[2] = ligand present: flavin mononucleotide, designed as: ON switch for flavin mononucleotide
[3] = designed as: OFF switch for flavin mononucleotide, no ligand
[4] = ligand present: flavin mononucleotide, designed as: OFF switch for flavin mononucleotide
[5] = designed as: OFF switch for tryptophan, no ligand
[6] = ligand present: tryptophan, designed as: OFF switch for tryptophan
[7] = designed as: OFF switch for theophylline, no ligand
[8] = ligand present: theophylline, designed as: OFF switch for theophylline

“GCUGCUCAUCAAAACUGGACAUGAGGAUCACCCAUGUCUUUGCAGGAUAUUGAUCGUCAGUACAUCAAGAAGGGCACGCGGCAA” was tested, and the “apparent Kd” value [1] was 0.0129 µM and the “apparent Kd” value [2] was 0.00989 µM.
For “AUAAGUAUAGGAUAUACAGGUAAGCGUUCUUACCGAUCCAGACAUGAGGAUCACCCAUGUAGAAGGAUACGUCU”, the “apparent Kd” value [3] was 0.00818 µM and the “apparent Kd” value [4] was 0.00787 µM.
With “GACGAGUGCGAGUCACAUGAGGAUCACCCAUGUAACCAUGGGCAGGAUAUCUACCAGUUACUUUCAGAGAAGGGCCAACGAACU” the “apparent Kd” value [1] was 0.419 µM and the “apparent Kd” value [2] was 0.108 µM.
“CUGGAUCCGGGAGGAUAUAGACGUUCAGCCUCGUUGCUAACAAGACAUGAGGAUCACCCAUGUAUCUAGAAGGCCCGCCUGGGA” was tested, and the “apparent Kd” value [1] was 0.0198 µM and the “apparent Kd” value [2] was 0.0138 µM.
With “GGAUUUGAUCCAGGAUAUUAACAAUCCUCAGAUCAAAAUACAUGAGGAUCACCCAUGUACUCAAAUAAGAAGGGGAUGGCGGCC” the “apparent Kd” value [3] was 0.0257 µM and the “apparent Kd” value [4] was 0.0205 µM.
“GCGACUCUCGUGAAGCGACAUGAGGAUCACCCAUGUAACACUAGAAGGAGGCACGAUACGAUGUCCUAGGAUAUAGACACGGCU” was tested, and the “apparent Kd” value [3] was 0.0278 µM and the “apparent Kd” value [4] was 0.0265 µM.
“CGUACAGUCGAAGGAUAUUCGCGGGAGUUUGCCGAAGAAGGUCGCUAGUAGGGUGACAUGCUGUGACAUGAGGAUCACCCAUGU” was tested, and the “apparent Kd” value [3] was 0.165 µM and the “apparent Kd” value [4] was 0.239 µM.
For “UAACUCAAGUAACAGGAUAUGAGUGCGGAUACAUGAGGAUCACCCAUGUUGACGAUAACCGGACAACAGAAGGGUACCUAACUUGG”, the “apparent Kd” value [1] was 0.0335 µM and the “apparent Kd” value [2] was 0.0222 µM.
In the case of “UCUUGAGGCUAGGAUAUCAUACAUAAAAGCAACUGAGAAGGAGCCACAUGAGGAUCACCCAUGUAUCCGUUAUG”, the “apparent Kd” value [3] is reported as 0.0165 µM and the “apparent Kd” value [4] is reported as 0.0716 µM.
“AUGUCCUAAACGGCCGCCACUUACAUGAGGAUCACCCAUGUUUACCGAUAUGGUUGUUGCUUUCCAAGGACCGGGUUUAAUCUGC” was tested, and the “apparent Kd” value [5] was 0.0126 µM and the “apparent Kd” value [6] was 0.0135 µM.
“GCAAAUGCUGAGAAGGUGAUGAAUAACUCCUCGAUGUAACUUGACAUGAGGAUCACCCAUGUCAUCAAGGAUAUCAAAGUGAAC” was tested, and the “apparent Kd” value [3] was 0.00954 µM and the “apparent Kd” value [4] was 0.0162 µM.
“ACAUCUUGUACGGCCGCCACUAACAGAUUCAGCGUCGGAGCCAACUACAUGAGGAUCACCCAUGUUAGGACCGGGUACUGUCCAC” was tested, and the “apparent Kd” value [5] was 0.0177 µM and the “apparent Kd” value [6] was 0.0348 µM.
“CACUGACAUGAGGAUCACCCAUGUAUGCUCGACCAAGGAUAUUGAUCAGACAAGCAUACGCAAGAAGGUGGUGAGA” was tested, and the “apparent Kd” value [1] was 0.222 µM and the “apparent Kd” value [2] was 0.105 µM.
With “ACCCAGACAUGAGGAUCACCCAUGUAAAUAGAGUACAUCAGGAGAAGGUUCAAAGGGCCUACCCGAAAGGAUAUCCUCGGCGUA” the “apparent Kd” value [1] was 0.0308 µM and the “apparent Kd” value [2] was 0.0257 µM.
With “UUUAAGAGAGGAUAUGUAGAAUAUAACAUGAGGAUCACCCAUGUACAGAGUGUUAAAGUCACAGAAGGCUCCAUGU” the “apparent Kd” value [3] was 0.0275 µM and the “apparent Kd” value [4] was 0.0206 µM.
With “CAUCCUCUUUGACAUGAGGAUCACCCAUGUAUUGCAGUGACCAGAAGGCGUUCCCACAAAGUGGACGAGGAUAUGGAAAAGCCG” the “apparent Kd” value [3] was 0.193 µM and the “apparent Kd” value [4] was 0.184 µM.
In the case of “CCAGCCCUUCUAGAUACCAGCUUUCAAUAUAAGACAACUCACAUGAGGAUCACCCAUGUUAGCCCUUGGCAGCUAAGAUCCACAA”, the “apparent Kd” value [7] is reported as 0.0521 µM and the “apparent Kd” value [8] is reported as 0.0573 µM.
For “UCGAACGGGCAAGGAUAUCGAAGAUCCAAAAUUCGAGAAGGUGCAUGUGAUCGUCCGGUGUCACAUGAGGAUCACCCAUGUCAA”, the “apparent Kd” value [3] was 0.354 µM and the “apparent Kd” value [4] was 0.179 µM.
In the case of “AUGAUGUAAGGAUAUUGCGCGAUGUUUACCAUUGGUCUGCACAAGAAGGUACAUGAGGAUCACCCAUGUGGGCC”, the “apparent Kd” value [3] is reported as 0.0279 µM and the “apparent Kd” value [4] is reported as 0.0399 µM.
“AUCAUGAUUUUAGGAUAUAUGACGUUAUACAAUGGACAUGAGGAUCACCCAUGUAGUCGCGCUCUAUAGAAGGAAAGCUCAGUU” was tested, and the “apparent Kd” value [3] was 0.0441 µM and the “apparent Kd” value [4] was 0.0365 µM.
For “AGUACCAAUGAGGAUACCAGAGUGCGACGCCGAAACCUUGACAUGAGGAUCACCCAUGUACUCCCUUGGCAGCCUGUACUUGCCA”, the “apparent Kd” value [7] was 0.0359 µM and the “apparent Kd” value [8] was 0.0826 µM.
In the case of “CUAAGAUAAGAAGGAUAUAAAACAUGAGGAUCACCCAUGUAAAAGUACAUCACACUACAAAUGGAUUAGAAGGUCUUAAUAACC”, the “apparent Kd” value [3] is reported as 0.0102 µM and the “apparent Kd” value [4] is reported as 0.00847 µM.
For “UGCGCGAGAGGAUAUUAUCGUAACUACAUGAGGAUCACCCAUGUUUCGCCCGUAGCUGGAUAAGAAGGCUCGAGUG”, the “apparent Kd” value [3] was 0.0146 µM and the “apparent Kd” value [4] was 0.0207 µM.
For “GGGCAACAUGAGGAUCACCCAUGUCGUCAUGGGUUCAAUCGGAGAAGGAACGGAGUGAUAUCCAGUUAGGAUAUCCGCUACACU”, the “apparent Kd” value [3] was 0.0446 µM and the “apparent Kd” value [4] was 0.044 µM.
“CUUAUGAUCGAGGAUAUCACAAAUGGGCAGCGUUGAGAAGGCGACACAUGAGGAUCACCCAUGUAAUCAACAGU” was tested, and the “apparent Kd” value [3] was 0.0184 µM and the “apparent Kd” value [4] was 0.0159 µM.
“GUCAUGUUAGGAUAUACACGUACCCGCCGACAGCCAGCAAUGUAGAAGGAACAUGAGGAUCACCCAUGUCGUGG” was tested, and the “apparent Kd” value [3] was 0.0152 µM and the “apparent Kd” value [4] was 0.0315 µM.
With “UUGGUCCACAGACAUGAGGAUCACCCAUGUAGUAGUUGAAUGAGAAGGGCACUGGCUUGUCAGGUGCAGGAUAUCAGUCUAUGU” the “apparent Kd” value [3] was 0.118 µM and the “apparent Kd” value [4] was 0.106 µM.
